Results published in article PMC12155403 (RSC Medicinal Chemistry, 2025).

Tests used:
MOLT-4 cells = test: MOLT-4 cell viability; format: cell-based; details: for IC50: Homo sapiens, MOLT-4, 48 h, read-out: IC50 (MOLT-4 cells)
Summary of the method: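 MOLT-4 (T-ALL) cells, STR-profiled and mycoplasma-negative, were kept at 37 °C in 5% CO2. Between […] and 1 × 10^5 suspension cells were seeded per well and exposed to test compound for 48 h or 72 h. Viability was read with tetrazolium MTS reagent, and IC50 values were calculated from the viability data.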

[1] = system: PARP and caspase-3 cleavage; test: Western blot of cleaved PARP and cleaved caspase-3 in MOLT-4 cells; format: cell-based; details: 16 h
Summary of the method: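 MOLT-4 cells were treated for 16 h across a concentration series. Lysates were immunoblotted (4–20% Tris-glycine gels, PVDF, 5% milk/TBST block, primary antibody overnight at 4 °C, HRP secondary, ECL) for cleaved PARP and cleaved caspase-3. Full-length PARP was detected by stripping and reprobing the membrane. Bands were normalised to β-actin.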

human platelets = test: Human platelet viability assay; format: cell-based
MOLT-4 xenograft = test: MOLT-4 T-ALL xenograft mouse model; format: in vivo; details: 1.5 mg kg−1, Q4D, i.p., MOLT-4 xenograft mice
Summary of the method: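 MOLT-4 cells (5 × 10^6) in RPMI:Matrigel 1:1 were implanted s.c. in the right flank of 5-week-old CB-17 SCID mice. At mean tumour ~150 mm3, mice were randomised (n = 6 per group) to vehicle or 1.5 mg kg−1 i.p. every 4 days. The vehicle was 50% Phosal 50 PG, 45% Miglyol 810 N and 5% polysorbate 80. Calipers were used twice weekly, volume = (L × W2) × 0.5.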

SCLC cell lines = test: Viability of a panel of SCLC cell lines; format: cell-based; details: 72 h
Summary of the method: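 SCLC lines came from the NCI-Navy Medical Oncology supply, with H146 from ATCC. Stocks were STR-profiled and mycoplasma-negative, kept at 37 °C and 5% CO2.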

Bcl-xL [2] = molecular target: T1, Bcl-xL (Homo sapiens, UniProt Q07817); test: Bcl-xL levels in human platelets; format: cell-based; details: 48 h
platelets = test: In vivo platelet toxicity assay; details: single dose 1.5 mg kg−1, i.p., mice
Bcl-xL [3] = molecular target: T1, Bcl-xL; test: Bcl-xL degradation in MOLT-4 cells; format: cell-based
Summary of the method: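 MOLT-4 cells (RPMI 1640, 10% FBS, 1% penicillin–streptomycin, 37 °C, 5% CO2) were treated for 16 h across a concentration series, or at 100 nM over a time course. Where stated, cells had 1 μM MG-132 pretreatment for 2 h. Lysates were run on 4–20% Tris-glycine gels and blotted to PVDF, with ECL detection. Band densities were normalised to β-actin, three independent experiments, mean ± SD.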

NCI-H146 cells = details: read-out: IC50 (NCI-H146 cells); NCI-H146 SCLC cells; earlier work; cited from earlier work

T1 sequence (Q07817 whole entry): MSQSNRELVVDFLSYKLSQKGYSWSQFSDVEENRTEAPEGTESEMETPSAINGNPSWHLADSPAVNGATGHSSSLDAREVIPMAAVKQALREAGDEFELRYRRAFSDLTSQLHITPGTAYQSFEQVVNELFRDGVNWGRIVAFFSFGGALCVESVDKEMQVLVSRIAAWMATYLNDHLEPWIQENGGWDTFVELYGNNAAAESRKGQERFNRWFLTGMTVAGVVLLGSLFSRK

SMILES	IC50 (MOLT-4 cells) [nM]	other results
CN(CCOCCOCCOCC#Cc1cccc2c1CN(C1CCC(=O)NC1=O)C2=O)CC[C@H](CSc1ccccc1)Nc1ccc(S(=O)(=O)NC(=O)c2ccc(N3CCN(CC4=C(c5ccc(Cl)cc5)CCC(C)(C)C4)CC3)cc2)cc1S(=O)(=O)C(F)(F)F (stereo partly shown) [4a]	4.1	–
CN(CCOCCOCCN1CCN(c2cccc3c2C(=O)N(C2CCC(=O)NC2=O)C3=O)CC1)CC[C@H](CSc1ccccc1)Nc1ccc(S(=O)(=O)NC(=O)c2ccc(N3CCN(CC4=C(c5ccc(Cl)cc5)CCC(C)(C)C4)CC3)cc2)cc1S(=O)(=O)C(F)(F)F (stereo partly shown) [2d]	10.6	fold weaker cellular activity than 2b (MOLT-4 cells; vs 2b, MOLT-4 cells): 2 fold
CN(CCOCCOCCN1CCC(CCc2cccc3c2C(=O)N(C2CCC(=O)NC2=O)C3=O)CC1)CC[C@H](CSc1ccccc1)Nc1ccc(S(=O)(=O)NC(=O)c2ccc(N3CCN(CC4=C(c5ccc(Cl)cc5)CCC(C)(C)C4)CC3)cc2)cc1S(=O)(=O)C(F)(F)F (stereo partly shown) [2f]	45.5	–
CN(CCOCCOCCOCCCc1ccc2c(c1)CN(C1CCC(=O)NC1=O)C2=O)CC[C@H](CSc1ccccc1)Nc1ccc(S(=O)(=O)NC(=O)c2ccc(N3CCN(CC4=C(c5ccc(Cl)cc5)CCC(C)(C)C4)CC3)cc2)cc1S(=O)(=O)C(F)(F)F (stereo partly shown) [PZ671]	1.3	PARP and caspase-3 cleavage [1]: dose-dependently increased; selectivity for MOLT-4 cells over platelets (human platelets): 25 fold; fold decrease in selectivity for MOLT-4 cells over platelets compared to XZ739 (human platelets; vs XZ739): ~5 fold; tumor growth (MOLT-4 xenograft): markedly suppressed the tumor growth; cell killing potency in SCLC cell lines compared to XZ739 (SCLC cell lines): more potent than XZ739; concentration at which Bcl-xL is degraded in human platelets (Bcl-xL [2]): above 1 μM; platelet count recovery (platelets): rapid recovery observed from the second day onward; fold improved cellular activity against MOLT-4 cells compared to XZ739 (MOLT-4 cells; vs XZ739, listed as 5b): 8 fold; time to almost complete Bcl-xL degradation (Bcl-xL [3]; MOLT-4 cells, 100 nM): 4 h; time to significantly reduced Bcl-xL protein levels (Bcl-xL [3]; MOLT-4 cells, 100 nM): ≤ 2 h; Bcl-xL degradation after proteasome inhibitor pretreatment (Bcl-xL [3]; MOLT-4 cells, pretreatment with 1 μM MG-132 for 2 h): blocked; fold enhanced degradation potency against Bcl-xL compared to XZ739 (Bcl-xL [3]; vs XZ739, MOLT-4 cells): ~6 fold
CN(CCOCCOCCOCC#Cc1ccc2c(c1)CN(C1CCC(=O)NC1=O)C2=O)CC[C@H](CSc1ccccc1)Nc1ccc(S(=O)(=O)NC(=O)c2ccc(N3CCN(CC4=C(c5ccc(Cl)cc5)CCC(C)(C)C4)CC3)cc2)cc1S(=O)(=O)C(F)(F)F (stereo partly shown) [5a]	2.1	–
CC1(C)CCC(c2ccc(Cl)cc2)=C(CN2CCN(c3ccc(C(=O)NS(=O)(=O)c4ccc(N[C@H](CCN(CCOCCOCCOCCNc5cccc6c5C(=O)N(C5CCC(=O)NC5=O)C6=O)CC5CCC5)CSc5ccccc5)c(S(=O)(=O)C(F)(F)F)c4)cc3)CC2)C1 (stereo partly shown) [1g]	326	–
CN(CCOCCOCCOCCOc1cccc2c1C(=O)N(C1CCC(=O)NC1=O)C2=O)CC[C@H](CSc1ccccc1)Nc1ccc(S(=O)(=O)NC(=O)c2ccc(N3CCN(CC4=C(c5ccc(Cl)cc5)CCC(C)(C)C4)CC3)cc2)cc1S(=O)(=O)C(F)(F)F (stereo partly shown) [2a]	10.4	–
CN(CCOCCOCCN1CCC(C#Cc2cccc3c2C(=O)N(C2CCC(=O)NC2=O)C3=O)CC1)CC[C@H](CSc1ccccc1)Nc1ccc(S(=O)(=O)NC(=O)c2ccc(N3CCN(CC4=C(c5ccc(Cl)cc5)CCC(C)(C)C4)CC3)cc2)cc1S(=O)(=O)C(F)(F)F (stereo partly shown) [2e]	36.1	fold reduced activity compared to 2d (MOLT-4 cells; vs 2d, MOLT-4 cells): ~4 fold
CN(CCOCCOCCOCC#Cc1cccc2c1C(=O)N(C1CCC(=O)NC1=O)C2=O)CC[C@H](CSc1ccccc1)Nc1ccc(S(=O)(=O)NC(=O)c2ccc(N3CCN(CC4=C(c5ccc(Cl)cc5)CCC(C)(C)C4)CC3)cc2)cc1S(=O)(=O)C(F)(F)F (stereo partly shown) [2b]	5.2	fold increase in potency against MOLT-4 cells compared to 2a (MOLT-4 cells; vs 2a): 2 fold
CC1(C)CCC(c2ccc(Cl)cc2)=C(CN2CCN(c3ccc(C(=O)NS(=O)(=O)c4ccc(N[C@H](CCN(CCOCCOCCOCCNc5cccc6c5C(=O)N(C5CCC(=O)NC5=O)C6=O)C5COC5)CSc5ccccc5)c(S(=O)(=O)C(F)(F)F)c4)cc3)CC2)C1 (stereo partly shown) [1f]	397	–
CN(CCOCCOCCOCCCc1cccc2c1CN(C1CCC(=O)NC1=O)C2=O)CC[C@H](CSc1ccccc1)Nc1ccc(S(=O)(=O)NC(=O)c2ccc(N3CCN(CC4=C(c5ccc(Cl)cc5)CCC(C)(C)C4)CC3)cc2)cc1S(=O)(=O)C(F)(F)F (stereo partly shown) [4b]	4.5	–
Cc1ncsc1-c1ccc([C@H](C)NC(=O)[C@@H]2C[C@@H](O)CN2C(=O)[C@@H](NC(=O)CCCCCC(=O)N2CCN(CC[C@H](CSc3ccccc3)Nc3ccc(S(=O)(=O)NC(=O)c4ccc(N5CCN(CC6=C(c7ccc(Cl)cc7)CCC(C)(C)C6)CC5)cc4)cc3S(=O)(=O)C(F)(F)F)CC2)C(C)(C)C)cc1 [DT2216]	–	IC50 (NCI-H146 cells): 278 nM
CN(CCOCCOCCOCCCc1ccc2c(c1)C(=O)N(C1CCC(=O)NC1=O)C2=O)CC[C@H](CSc1ccccc1)Nc1ccc(S(=O)(=O)NC(=O)c2ccc(N3CCN(CC4=C(c5ccc(Cl)cc5)CCC(C)(C)C4)CC3)cc2)cc1S(=O)(=O)C(F)(F)F (stereo partly shown) [3b]	4.3	–
CC1(C)CCC(c2ccc(Cl)cc2)=C(CN2CCN(c3ccc(C(=O)NS(=O)(=O)c4ccc(N[C@H](CCN(CCOCCOCCOCCNc5cccc6c5C(=O)N(C5CCC(=O)NC5=O)C6=O)C5CCC5)CSc5ccccc5)c(S(=O)(=O)C(F)(F)F)c4)cc3)CC2)C1 (stereo partly shown) [1e]	330	–
CC1(C)CCC(c2ccc(Cl)cc2)=C(CN2CCN(c3ccc(C(=O)NS(=O)(=O)c4ccc(N[C@H](CCNCCOCCOCCOCCNc5cccc6c5C(=O)N(C5CCC(=O)NC5=O)C6=O)CSc5ccccc5)c(S(=O)(=O)C(F)(F)F)c4)cc3)CC2)C1 (stereo partly shown) [1a]	59.7	–
CN(CCOCCOCCOCCCc1cccc2c1C(=O)N(C1CCC(=O)NC1=O)C2=O)CC[C@H](CSc1ccccc1)Nc1ccc(S(=O)(=O)NC(=O)c2ccc(N3CCN(CC4=C(c5ccc(Cl)cc5)CCC(C)(C)C4)CC3)cc2)cc1S(=O)(=O)C(F)(F)F (stereo partly shown) [2c]	6.2	–
CCN(CCOCCOCCOCCNc1cccc2c1C(=O)N(C1CCC(=O)NC1=O)C2=O)CC[C@H](CSc1ccccc1)Nc1ccc(S(=O)(=O)NC(=O)c2ccc(N3CCN(CC4=C(c5ccc(Cl)cc5)CCC(C)(C)C4)CC3)cc2)cc1S(=O)(=O)C(F)(F)F (stereo partly shown) [1b]	52.8	–
CC1(C)CCC(c2ccc(Cl)cc2)=C(CN2CCN(c3ccc(C(=O)NS(=O)(=O)c4ccc(N[C@H](CCN5CCOCC5)CSc5ccccc5)c(S(=O)(=O)C(F)(F)F)c4)cc3)CC2)C1 [ABT-263, navitoclax, reference compound]	202	–
CC1(C)CCC(c2ccc(Cl)cc2)=C(CN2CCN(c3ccc(C(=O)NS(=O)(=O)c4ccc(N[C@H](CCN(CCOCCOCCOCCNc5cccc6c5C(=O)N(C5CCC(=O)NC5=O)C6=O)C5CC5)CSc5ccccc5)c(S(=O)(=O)C(F)(F)F)c4)cc3)CC2)C1 (stereo partly shown) [1d]	297	–
CN(CCOCCOCCOCC#Cc1ccc2c(c1)C(=O)N(C1CCC(=O)NC1=O)C2=O)CC[C@H](CSc1ccccc1)Nc1ccc(S(=O)(=O)NC(=O)c2ccc(N3CCN(CC4=C(c5ccc(Cl)cc5)CCC(C)(C)C4)CC3)cc2)cc1S(=O)(=O)C(F)(F)F (stereo partly shown) [3a]	14.3	fold reduced potency against MOLT-4 cells compared to 2b (MOLT-4 cells; vs C4-substituted 2b): ~3 fold
CC1(C)CCC(c2ccc(Cl)cc2)=C(CN2CCN(c3ccc(C(=O)NS(=O)(=O)c4ccc(N[C@H](CCN(CCOCCOCCOCCNc5cccc6c5C(=O)N(C5CCC(=O)NC5=O)C6=O)C5CCCCC5)CSc5ccccc5)c(S(=O)(=O)C(F)(F)F)c4)cc3)CC2)C1 (stereo partly shown) [1i]	> 1000	–
